# Measurements as given in the EternaBench riboswitch data.
# Tested on: MS2 coat protein
# Assay: apparent Kd, MS2 coat protein; higher = weaker binding; RNA-MaP array; FMN 200 µM where present
# How it was run: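 The apparent Kd is reported as the median of filtered per-cluster binding-curve fits. To get these curves, designs transcribed by stalled E. coli RNA polymerase on Illumina sequencing-chip clusters were titrated with SNAP-549-labelled MS2 coat protein from 0.7 or 1.5 nM, doubling to 3 µM. Titrations were run without and then with constant ligand in 100 mM Tris-HCl pH 7.5, 80 mM KCl, 4 mM MgCl2, BSA, DTT, yeast tRNA and Tween-20, and green signal was normalised to red-channel RNA signal and control-cluster median Fmax.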
# [1] = designed as: OFF switch for flavin mononucleotide, no ligand
# [2] = ligand present: flavin mononucleotide, designed as: OFF switch for flavin mononucleotide
# [3] = designed as: ON switch for flavin mononucleotide, no ligand
# [4] = ligand present: flavin mononucleotide, designed as: ON switch for flavin mononucleotide
Sequence,apparent Kd [1] [nM],apparent Kd [2] [nM],apparent Kd [3] [nM],apparent Kd [4] [nM]
AUAAGCUCGUCAGGAUAUGCGACACUGUGUCAGCAGUGUGGUAUGAUCACAUGAGGAUCACCCAUGUAGAAGGGACGAGCUUAU,6.34,14.3,,
GCACUUAAGUUAGGAUAUGGAUCGGAAAACGAUCCAGAAGGAAUAUGGGAACAUGAGGAUCACCCAUGUUCCACAAACAAGUGC,,,55.4,29
ACAUGAGGAUCACCCAUGUGAACAUAGGAUAUUGGUGAUCAGGCAUGUUAUACAGGAUAUGUCUGCGAGAAGGAUGCACGUUGC,,,567,341
AUUGCUAGCGCAGGAUAUGAUGCGAAAAUUGCGUCAGAAGGGUGUAAUCUCUCAUUGCGGGAGGACAUGAGGAUCACCCAUGUC,,,142,87
UUUCAACAUGAGGAUCACCCAUGUGAGGAUAUGAUGCAGCAGUGGUCUACGCUGUGCAUCAGAAGGCACAUGUG,200,21.8,,
GGUACCAUCACAGGAUAUGCUUUCCUUUGGAAAGCAGAAGGGUGUAACAUGAGGAUCACCCAUGUGGUGCCAGGGCGUGAGCCC,,,184,13
ACUACUUAGUGAGGAUAUACAUAAUUUAUAACUGUAGAAGGCACAAACCUCAAUACAUGAGGAUCACCCAUGUUAUAUAUCUAA,62.6,64.3,,
AGUUACAAACUCAACAUGAGGAUCACCCAUGUACUCUCUUGUAAGGAUAUACAUUCGUAUUGAAAGUAGAAGGUACUAAUUAUG,,,69.4,69.8
GGCCCGCGCGUGAGGAUAUGCUGAUUCUAGGAUUAGCAGAAGGCACAUGAGGAUCACCCAUGUCCAACUUGUCU,28.6,36.1,,
AAUUAGGUCACAGGAUAUACAACUUCCAAUGCUGUAGAAGGGUGUCACAUACUUAGCUGACAUGAGGAUCACCCAUGUAUCCAC,,,184,70.5
CGGUCGAUGUAAGGAUAUCGACUGGAUAACAGUCGAGAAGGUACAUGAGGAUCACCCAUGUAAUCCUAAUAAUAAUAACGACCG,12.6,18,,
AGGGUAGUAGGAUAUACAUGAGGAUCACCCAUGUUUCCAUUACGUGACUGGUCCUAGUGUAGAAGGGCUAGCAC,,17.4,,
AUCAGCUCGUCAGGAUAUACGUCAGUGCGUCAGCAGUGUGGUAAGAUCACAUGAGGAUCACCCAUGUAGAAGGGACGAGCUGAU,161,621,,
CCUUAAAUUGUAAGGAUAUUAAAGCUGCUGAGUUAUAAGAAGGUACAUGAGGAUCACCCAUGUUCGGCAGGGUC,17.8,18.4,,
AGACAUGUCCGAGGAUAUCUGGAAACAUUUUCAAGAGAAGGCGGACAUGAGGAUCACCCAUGUCUCUCCUCAUCAAAUCCAAGU,7.98,44.6,,
GCCAGCGCAUGAGGAUAUGCUCCCGUUUCGGGAGCAGAAGGCAUGUCAUAAGACAUGAGGAUCACCCAUGUAGUCAAGAUGGCA,,,340,15.7
AGCUACACCCAGAAGGACAUGAGGAUCACCCAUGUAGGAUAUGGGAGACACAGUCCCAUGUAGAGAAAUUACGCUAGUGUAGCG,,,102,46.5
GCACGAAGCUAGAAGGGCGAUUUGCACAUGAGGAUCACCCAUGUCCAACGUAGGAUAUGGCUGGCGGGAACGCAAGGUGCGCGC,,,330,37.3
ACAUGAGGAUCACCCAUGUAAAGCGAGGAUAUUUCACUGCACAUGAGGUUCGCCCAUGUUCUGCGGAAGAAGGUGCAAAUAAUU,,,,28.1
CUUUUGUGAGGAUAUUAGUAGUAAAUAAAUAAAUUUACUACUGAGAAGGCACAUGAGGAUCACCCAUGUUCCUC,36.7,328,,
